Test results as given in ChEMBL document CHEMBL1135477, “Antifungal agents. 10. New derivatives of 1-[(aryl)[4-aryl-1H-pyrrol-3-yl]methyl]-1H-imidazole, synthesis, anti-candida activity, and quantitative structure-analysis relationship studies” (J Med Chem, 2002).
Values after ≈ are worked out from the molar mass of the structure shown.

Assays:
Type in all cases: functional
Candida albicans [1] = assay: In vitro antifungal activity against 40 strains at pH 7.2 minimum inhibitory concentration
Procedure, shortened: (§1)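 Inocula were 10³/mL, pre-grown 18 h at 37 °C. MIC is the lowest concentration with no visible growth versus a DMSO/water blank at 24 h, 37 °C. The mean MIC is ΣMICi over the total strain number; MIC50/MIC90 cover 50%/90% of strains.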

Candida albicans [2] = assay: Tested In vitro for antifungal activity at pH 5.8
Candida [3] = assay: Tested In vitro for antifungal activity against candida Spp (Candida glabrata, Candida krusei) at pH 7.2
Procedure, shortened: (§2)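 Inocula were 10³/mL, pre-grown 18 h at 37 °C. MIC is the lowest concentration with no visible growth versus a blank at 24 h, 37 °C. The mean MIC is ΣMICi over the strain number; MIC50/MIC90 are also reported.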

Candida [4] = assay: Tested in vitro for antifungal activity against candida Spp (Candida glabrata, Candida krusei) at pH 7.2 (percent of resistant species at 256 ug/mL)
Procedure, shortened: (§3)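 Broth serial-dilution test in Sabouraud broth at pH 7.2 or 5.8, against 3 fresh clinical non-albicans isolates (two C. glabrata, one C. krusei). Inocula were 10³/mL, pre-grown 18 h at 37 °C. Compound was twofold-diluted over 0.25–256 µg/mL and read at 24 h, 37 °C for visible growth.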

Candida [5] = assay: Tested In vitro for antifungal activity against candida Spp (Candida glabrata, Candida krusei) at pH 5.8; procedure, shortened: as §2
Candida albicans [6] = assay: In vitro antifungal activity against 40 strains at pH 7.2; procedure, shortened: as §1
Candida [7] = assay: In vitro antifungal activity against candida Spp (Candida glabrata, Candida krusei) at pH 5.8,(percent of resistant species at 256 ug/mL); procedure, shortened: as §3
Candida albicans [8] = assay: (§4) In vitro antifungal activity against 40 strains at pH 5.8,(percent of resistant species at 256 ug/mL)
Procedure, shortened: (§5)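 Broth serial-dilution test in Sabouraud broth at pH 7.2 or 5.8, against 40 fresh clinical C. albicans isolates from hospitalized patients. Inocula were 10³/mL, pre-grown 18 h at 37 °C in Sabouraud dextrose broth. Compound from a DMSO/water stock was twofold-diluted over 0.25–256 µg/mL. Visible growth was read at 24 h, 37 °C.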

Candida albicans [9] = assay: In vitro antifungal activity against 40 strains at pH 7.2,(percent of resistant species at 256 ug/mL); procedure, shortened: as §5
Candida albicans [10] = assay: In vitro antifungal activity against 40 strains of Candida albicans at pH 5.8
Procedure, shortened: (§6)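 Broth serial-dilution MIC against 40 clinical C. albicans isolates from hospitalized patients, grown in Sabouraud broth at pH 7.2 or 5.8. Cells were pre-grown 18 h at 37 °C, inoculated at 10³/mL, and read at 24 h, 37 °C. Doubling dilutions ran 0.25–256 μg/mL from a DMSO/water solution. MIC was the lowest concentration with no visible growth against a DMSO/water blank.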

Candida [11] = assay: Tested In vitro for antifungal activity against Candida species. at pH 7.2; (percent of resistant species at 256 ug/mL); procedure, shortened: as §3
Candida [12] = assay: Tested In vitro for antifungal activity against Candida species. at pH 7.2
Procedure, shortened: (§7)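 Liquid serial-dilution MIC against 3 freshly isolated clinical Candida strains (two C. glabrata, one C. krusei) in Sabouraud broth at pH 7.2 or 5.8. Inoculum was 10³/mL after 18 h pre-culture at 37 °C, read at 24 h, 37 °C. Range was 0.25–256 μg/mL. Endpoint was no visible growth versus a DMSO/water blank.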

Candida albicans [13] = assay: In vitro antifungal activity against 40 strains of Candida albicans at pH 7.2; procedure, shortened: as §6
[14] = biological target: Lanosterol 14-alpha demethylase (Candida albicans (strain SC5314 / ATCC MYA-2876) (Yeast), UniProt P10613); assay: Anticandida activity- (MIC90 compound) / (MIC90 bifonazole)
Candida [15] = assay: Tested In vitro for antifungal activity against Candida species. at pH 7.2; (range is from 8 to 128); procedure, shortened: as §7
Candida albicans [16] = assay: In vitro antifungal activity against 40 strains of Candida albicans at pH 7.2; (percent of resistant species at 256 ug/mL); procedure, shortened: as §5
Candida albicans [17] = assay: In vitro antifungal activity against 40 strains of Candida albicans at pH 5.8; (range is from 1 to 32); procedure, shortened: as §6
Candida [18] = assay: Tested in vitro for antifungal activity against Candida species. at pH 5.8; range is from 4 to 16
Procedure, shortened: (§8)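 Fresh clinical isolates (two C. glabrata, one C. krusei) were pre-grown 18 h at 37 °C in Sabouraud dextrose broth. Broth double-dilution was run in Sabouraud broth at pH 5.8 or 7.2 over 0.25–256 µg/mL from a DMSO/water stock, with 10³/mL inoculum.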

Candida [19] = assay: Tested in vitro for antifungal activity against Candida species. at pH 5.8 (percent of resistant species at 256 ug/mL); procedure, shortened: as §3
Candida [20] = assay: Tested in vitro for antifungal activity against Candida species. at pH 5.8; procedure, shortened: as §7
Candida albicans [21] = assay: In vitro antifungal activity against 40 strains of Candida albicans at pH 5.8; (percent of resistant species at 256 ug/mL); procedure, shortened: as §5
Candida albicans [22] = assay: In vitro antifungal activity against 40 strains of Candida albicans at pH 7.2; minimum inhibitory concentration (range is from 4 to 64); procedure, shortened: as §6
Candida albicans [23] = assay: In vitro antifungal activity against Candida albicans (40 strains) at pH 7.2,(percent of resistant species at 256 ug/mL); procedure, shortened: as §5
Candida albicans [24] = assay: In vitro antifungal activity against Candida albicans (40 strains) at pH 5.8,(percent of resistant species at 256 ug/mL); procedure, shortened: as §5
Candida [25] = assay: Tested in vitro for antifungal activity against Candida species. at pH 7.2; procedure, shortened: as §8
Candida albicans [26] = assay: In vitro antifungal activity against Candida albicans (40 strains) at pH 7.2; procedure, shortened: as §6
Candida albicans [27] = assay: Tested in vitro for antifungal activity against Candida albicans at pH 5.8 (range 1-8); procedure, shortened: as §6
Candida albicans [28] = assay: In vitro antifungal activity against Candida albicans (40 strains) at pH 7.2(value ranges from 0.5 to 32); procedure, shortened: as §6
Candida albicans [29] = assay: Tested in vitro for antifungal activity against Candida albicans at pH 5.8; procedure, shortened: as §6
Candida [30] = assay: as §4; procedure, shortened: as §5
Candida [31] = assay: Tested in vitro for antifungal activity against Candida species. at pH 7.2 (value ranges from 0.5 to 8); procedure, shortened: as §8
Candida [32] = assay: Tested in vitro for antifungal activity against Candida species. at pH 7.2 (percent of resistant species at 256 ug/mL); procedure, shortened: as §3

Chain of Lanosterol 14-alpha demethylase (P10613 whole entry): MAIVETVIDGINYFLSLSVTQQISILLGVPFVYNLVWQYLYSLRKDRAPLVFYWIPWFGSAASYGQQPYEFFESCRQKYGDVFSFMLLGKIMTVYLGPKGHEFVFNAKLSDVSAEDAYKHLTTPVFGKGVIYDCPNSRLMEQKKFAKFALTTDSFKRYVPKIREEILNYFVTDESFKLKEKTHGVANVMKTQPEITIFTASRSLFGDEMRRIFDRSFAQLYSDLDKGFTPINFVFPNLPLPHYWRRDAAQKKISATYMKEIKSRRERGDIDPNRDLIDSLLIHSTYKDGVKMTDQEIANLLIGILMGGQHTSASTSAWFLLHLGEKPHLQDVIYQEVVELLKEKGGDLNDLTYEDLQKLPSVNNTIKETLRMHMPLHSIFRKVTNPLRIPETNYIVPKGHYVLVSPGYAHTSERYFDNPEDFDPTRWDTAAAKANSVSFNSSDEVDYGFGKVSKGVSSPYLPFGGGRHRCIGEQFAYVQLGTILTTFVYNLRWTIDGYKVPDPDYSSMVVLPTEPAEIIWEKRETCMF

## c1ccc(-c2ccc(C(c3ccccc3)n3ccnc3)cc2)cc1 (configuration not stated) [BIFONAZOLE]
Candida albicans [1]
  Range: 0.5 µg/mL
Candida albicans [2]
  MIC: 5.85 µg/mL (≈ 18.8 µM)
  MIC50: 2 µg/mL (≈ 6.44 µM)
  MIC90: 4 µg/mL (≈ 12.9 µM)
  Range: 1 µg/mL
Candida [3]
  MIC: 4.16 µg/mL (≈ 13.4 µM)
  MIC50: 4 µg/mL (≈ 12.9 µM)
  MIC90: 8 µg/mL (≈ 25.8 µM)
  Range: 0.5 µg/mL
Candida [4]
  Resistance: 0%
Candida [5]
  MIC: 4 µg/mL (≈ 12.9 µM)
  MIC50: 4 µg/mL (≈ 12.9 µM)
  MIC90: 32 µg/mL (≈ 103 µM)
  Range: 2 µg/mL
Candida albicans [6]
  MIC: 2.44 µg/mL (≈ 7.86 µM)
  MIC50: 2 µg/mL (≈ 6.44 µM)
  MIC90: 4 µg/mL (≈ 12.9 µM)
Candida [7]
  Resistance: 0%
Candida albicans [8]
  Resistance: 0%
Candida albicans [9]
  Resistance: 0%

## CSc1ccc(-c2c[nH]cc2[C@H](c2ccc(Cl)cc2Cl)n2ccnc2)cc1
Candida albicans [10]
  MIC: 7 µg/mL (≈ 16.9 µM)
  MIC50: 4 µg/mL (≈ 9.65 µM)
  MIC90: 8 µg/mL (≈ 19.3 µM)
Candida [11]
  Resistance: 0%
Candida [12]
  MIC: 66.6 µg/mL (≈ 161 µM)
  MIC50: 64 µg/mL (≈ 154 µM)
  MIC90: 128 µg/mL (≈ 309 µM)
Candida albicans [13]
  MIC: 9.14 µg/mL (≈ 22.1 µM)
  MIC50: 4 µg/mL (≈ 9.65 µM)
  MIC90: 8 µg/mL (≈ 19.3 µM)
[14]
  Ratio: 3
Candida [15]
  Range: 128 µg/mL
Candida albicans [16]
  Resistance: 0%
Candida albicans [17]
  Range: 32 µg/mL
Candida [18]
  Range: 16 µg/mL
Candida [19]
  Resistance: 0%
Candida [20]
  MIC: 9.3 µg/mL (≈ 22.4 µM)
  MIC50: 8 µg/mL (≈ 19.3 µM)
  MIC90: 16 µg/mL (≈ 38.6 µM)
Candida albicans [21]
  Resistance: 0%
Candida albicans [22]
  Range: 64 µg/mL

## Clc1ccc(-c2c[nH]cc2[C@H](c2ccc(Cl)cc2Cl)n2ccnc2)cc1
Candida albicans [23]
  Resistance: 0%
Candida albicans [24]
  Resistance: 0%
Candida [25]
  MIC: 5.01 µg/mL (≈ 12.4 µM)
  MIC50: 8 µg/mL (≈ 19.9 µM)
  MIC90: 8 µg/mL (≈ 19.9 µM)
Candida albicans [26]
  MIC: 2.14 µg/mL (≈ 5.31 µM)
  MIC50: 2 µg/mL (≈ 4.97 µM)
  MIC90: 4 µg/mL (≈ 9.93 µM)
Candida albicans [27]
  Range: 8 µg/mL
Candida albicans [28]
  Range: 32 µg/mL
[14]
  Ratio: 0.8
Candida albicans [29]
  MIC: 3.6 µg/mL (≈ 8.94 µM)
  MIC50: 1 µg/mL (≈ 2.48 µM)
  MIC90: 2 µg/mL (≈ 4.97 µM)
Candida [30]
  Resistance: 0%
Candida [31]
  Range: 8 µg/mL
Candida [32]
  Resistance: 0%
Candida [20]
  MIC: 6 µg/mL (≈ 14.9 µM)
  MIC50: 8 µg/mL (≈ 19.9 µM)
  MIC90: 64 µg/mL (≈ 159 µM)
  Range: 64 µg/mL
